Values joined by “and” are separate entries in the source; they are usually repeats but may differ in a detail not shown here. Equal entries are not always repeated.
Key:
Mus musculus [1] = test: Compound was evaluated for antitumor activity (RTV) in HT1376 carcinoma Xenograft, at a dosage 4.5 mg/kgon day 13; format: functional, organism-based; set-up: dose 4.5 mg/kg
Mus musculus [2] = test: Compound was evaluated for antitumor activity (RTV) in HT1376 carcinoma Xenograft, at a dosage 4.5 mg/kg on day 7; format: functional, organism-based; set-up: dose 4.5 mg/kg
In short: (§1)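 HT1376 tumor fragments implanted subcutaneously in nude mice flanks; mice with established palpable tumors randomized into groups of 6 (controls 10). Compounds given intraperitoneally as suspensions in 0.5% carboxymethylcellulose in 0.9% saline, on days 0, 7, 14 and 21. Tumor dimensions on days 0, 7, 14, 21, 28. RTV = 100(mean tumor volume at assessment)/(mean start volume).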

Mus musculus [3] = test: Compound was evaluated for antitumor activity (RTV) in HT1376 carcinoma Xenograft, at a dosage 4.5 mg/kg on day 21; format: functional, organism-based; set-up: dose 4.5 mg/kg; in short: as §1
Mus musculus [4] = test: Compound was evaluated for antitumor activity (T/C) in HT1376 carcinoma Xenograft, at a dosage 4.5 mg/kg on day 13; format: functional, organism-based; set-up: dose 4.5 mg/kg
In short: (§2)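 Nude mice carrying subcutaneous flank HT1376 fragments; treatment began once tumors were established and palpable, randomized into groups of 6 treated and 10 control mice. Dosing was ip as a suspension in 0.5% carboxymethylcellulose in 0.9% saline on days 0, 7, 14 and 21, at the MTD and two 2-fold dilutions. Tumors were measured on days 0-28. RTV = 100(mean volume at assessment)/(mean start volume); T/C = treated RTV/control RTV.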

Mus musculus [5] = test: Compound was evaluated for antitumor activity (T/C) in HT1376 carcinoma Xenograft, at a dosage 4.5 mg/kg on day 21; format: functional, organism-based; set-up: dose 4.5 mg/kg; in short: as §2
Mus musculus [6] = test: Compound was evaluated for antitumor activity (T/C) in HT1376 carcinoma Xenograft, at a dosage 4.5 mg/kg on day 7; format: functional, organism-based; set-up: dose 4.5 mg/kg; in short: as §2
Mus musculus [7] = test: Compound was evaluated for antitumor activity (RTV) in HT1376 carcinoma Xenograft, at a dosage 4.5 mg/kg on day 28; format: functional, organism-based; set-up: dose 4.5 mg/kg; in short: as §1
Mus musculus [8] = test: Compound was evaluated for antitumor activity (T/C) in HT1376 carcinoma Xenograft, at a dosage 4.5 mg/kg on day 28; format: functional, organism-based; set-up: dose 4.5 mg/kg; in short: as §2
[9] = Range is evaluated.; format: functional
[10] = Range is evaluated. (Highest IC50/Lowest IC50); format: functional
[11] = Solubility at 25 degrees Celsius in water; format: physicochemical; settings: buffer
In short: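 5–10 mg sample was tumbled in 5.0 mL water at 25 °C for 24 h and filtered. The solution was diluted as needed and gold was quantified with 1 ppm indium as internal standard.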

HX62 cell line = test: Compound was tested for in vitro growth inhibition of Ovarian carcinoma cell line panel HX62; format: functional, cell-based, Homo sapiens
In short: (§3)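 Ovarian lines grown as monolayers in DMEM with 10% FBS, insulin, hydrocortisone and L-glutamine under 6% CO2. Cells were seeded at 3–5 × 10³/well and left to attach overnight. Compounds were freshly dissolved in DMA or water and applied for 96 h in quadruplicate wells. Growth was measured by SRB and reported as IC50.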

A2780 [12] = test: Compound was tested for in vitro growth inhibition of Ovarian carcinoma cell line panel A2780-R; format: functional, cell-based, Homo sapiens; in short: as §3
CH1 [13] = test: Compound was tested for in vitro growth inhibition of Ovarian carcinoma cell line panel CH1-R; format: functional, cell-based; in short: as §3
SW-620 = test: Compound was tested for in vitro growth inhibition of primary panel tumor cell line SW620; format: functional, cell-based, Homo sapiens
In short: (§4)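 Primary-panel lines kept in L15, RPMI 1640 plus pyruvate, or MEM, each with 10% FBS. Cells were seeded at 5×10^4–10^5 cells/mL, preincubated 24 h, then exposed 4 h to 0–200 μg/mL from a 2 mg/mL stock in 10% DMA/PBS. After washout and 72 h further growth, cells were read by SRB. IC50 was the concentration giving 50% survival versus untreated controls.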

[14] = Solubility at 25 degrees Celsius in 1-Octanol; format: physicochemical
In short: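 A sample was tumbled in 1-octanol at 25 °C for 24 h and filtered. An aliquot was evaporated and the residue taken up in dilute aqua regia. Gold content was determined as for the aqueous samples, with indium as internal standard.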

HT-1376 = test: Compound was tested for in vitro growth inhibition of primary panel tumor cell line HT1376; format: functional, cell-based, Homo sapiens; in short: as §4
ZR-75-1 = test: Compound was tested for in vitro growth inhibition of primary panel tumor cell line ZR-75-1; format: functional, cell-based, Homo sapiens; in short: as §4
CH1 [15] = test: Compound was tested for in vitro growth inhibition of Ovarian carcinoma cell line panel CH1; format: functional, cell-based; in short: as §3
A2780 [16] = test: Compound was tested for in vitro growth inhibition of Ovarian carcinoma cell line panel A2780; format: functional, cell-based, Homo sapiens; in short: as §3
SK-OV-3 [17] = test: Compound was tested for in vitro growth inhibition of primary panel tumor cell lines SK-OV-3; format: functional, cell-based, Homo sapiens; in short: as §4
SW 1116 = test: Compound was tested for in vitro growth inhibition of primary panel tumor cell line SW1116; format: functional, cell-based, Homo sapiens; in short: as §4
HT-29 = test: Compound was tested for in vitro growth inhibition of primary panel tumor cell line HT-29/219; format: functional, cell-based, Homo sapiens; in short: as §4
SK-OV-3 [18] = test: Compound was tested for in vitro growth inhibition of Ovarian carcinoma cell line panel SK-OV-3; format: functional, cell-based, Homo sapiens; in short: as §3

| Substance | Range [10] | Solubility [11] | IC50 (HX62 cell line) | IC50 (A2780 [12]) | IC50 (CH1 [13]) | IC50 (SW-620) | Solubility [14] | IC50 (HT-1376) | IC50 (ZR-75-1) | IC50 (CH1 [15]) | IC50 (A2780 [16]) | IC50 (SK-OV-3 [17]) | IC50 (SW 1116) | IC50 (HT-29) | IC50 (SK-OV-3 [18]) | also measured |
| --- | --- | --- | --- | --- | --- | --- | --- | --- | --- | --- | --- | --- | --- | --- | --- | --- |
| CISPLATIN |  |  |  |  |  |  |  |  |  |  |  |  |  |  |  | RTV (Mus musculus [1]): 364; RTV (Mus musculus [2]): 245; RTV (Mus musculus [3]): 544; T/C (Mus musculus [4]): 0.72; T/C (Mus musculus [5]): 0.61; T/C (Mus musculus [6]): 0.88; RTV (Mus musculus [7]): 1050; T/C (Mus musculus [8]): 0.73 |
| Oxalato[2-(dimethylamino)methyl]phenyl-C,N]gold-(III) Hemihydrate [listing 1 of 2 here] | 21.5 |  |  |  |  |  |  |  |  |  |  |  |  |  |  | Range [9]: 11.4 |
| Oxalato[2-(dimethylamino)methyl]phenyl-C,N]gold-(III) Hemihydrate [listing 2 of 2 here] |  | 430 µM | 30 µM | 35 µM | 13 µM | 205 µM | 170 µM | 10 µM | 41 µM | 11 µM | 3.7 µM | 10 µM | 215 µM | 19 µM | 42 µM |  |
| Malonato[2-(dimethylamino)methyl]phenyl-C,N]gold-(III) |  | 3580 µM | 27 µM | 16 µM | 3.3 µM | 67 µM | 3570 µM | 11 µM | 36 µM | 2.7 µM | 2.7 µM | 11 µM | 80 µM | 36 µM | 30 µM |  |
| Dichloro[2-(dimethylamino)methyl]phenyl-C,N]gold-(III) | 4.6 and 13.3 |  |  |  |  |  |  |  |  |  |  |  |  |  |  |  |

From ChEMBL document CHEMBL1129059, “Antitumor properties of some 2-[(dimethylamino)methyl]phenylgold(III) complexes” (J Med Chem, 1996)
